Test results from ChEMBL document CHEMBL5620424, “Design, synthesis and evaluation of novel 2-phenyl-3-(1H-pyrazol-4-yl)pyridine positive allosteric modulators for the M4 mAChR” (Eur J Med Chem, 2023).

How the values were obtained:
[1] = target: T1, Muscarinic acetylcholine receptor M4 (Homo sapiens) (UniProt P08173); assay: […] human M4 mAChR expressed in Flp-In-CHO cells co-expressing CAMYEL biosensor assessed as change in baseline response at 10 uM incubated for 5 mins by BRET assay relative to control; assay type: cell-based
T1 sequence (whole entry): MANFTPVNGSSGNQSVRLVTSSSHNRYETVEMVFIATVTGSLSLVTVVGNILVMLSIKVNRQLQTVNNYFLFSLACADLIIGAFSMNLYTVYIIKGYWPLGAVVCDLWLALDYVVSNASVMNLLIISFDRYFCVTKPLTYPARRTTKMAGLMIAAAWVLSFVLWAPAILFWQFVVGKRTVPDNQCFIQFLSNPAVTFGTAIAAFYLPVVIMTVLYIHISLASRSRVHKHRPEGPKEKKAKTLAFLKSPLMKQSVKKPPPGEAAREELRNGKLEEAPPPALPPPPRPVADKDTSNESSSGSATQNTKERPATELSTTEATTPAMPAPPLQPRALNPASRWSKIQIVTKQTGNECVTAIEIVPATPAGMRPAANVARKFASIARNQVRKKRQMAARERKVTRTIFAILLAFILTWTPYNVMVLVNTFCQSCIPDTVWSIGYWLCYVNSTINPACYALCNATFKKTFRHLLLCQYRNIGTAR
Method in brief: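 FlpInCHO cells stably expressing human M4 mAChR, transiently transfected with CAMYEL cAMP BRET biosensor (60 ng/well, PEI), assayed 48 h later in HBSS pH 7.4. Full ACh concentration-response curve alone or with modulator at 1 or 10 μM, co-added with coelenterazine h (5 μM), 5 min, 37 °C. Three-parameter logistic fit; ACh curve values subtracted from ACh+modulator values. Δbaseline and ΔEmax given as % of maximal ACh response without modulator. 4 experiments in duplicate, SEM pooled.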

[2] = target: T1, Muscarinic acetylcholine receptor M4 (Homo sapiens); assay: Displacement of 3[H]-NMS from human M4 mAChR expressed in Flp-In-CHO cells assessed as binding co-operativity (log alpha) incubated for 6 hrs in presence of ACh by microbeta2 plate reader assay; assay type: cell-based; conditions: filed as positive allosteric modulator
Method in brief: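 Intact FlpInCHO-hM4 cells, 20,000/well grown overnight, in HBSS pH 7.4 with [3H]-NMS 0.5 nM, ACh (0.01 μM–10 mM) and modulator (0.1–10 μM), shaken 6 h at room temperature. Washed with ice-cold 0.9% NaCl, then scintillation counting. Nonspecific binding defined with 10 μM atropine. pKB and log α(ACh) from global fit to allosteric ternary complex model, with log α′(NMS) fixed at –3 under strong negative cooperativity. 4–5 experiments in duplicate.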

[3] = filed as positive allosteric modulator

| Compound | Activity [1] [%] | log(activity) [2] | Activity [1, 3] [%] |
| --- | --- | --- | --- |
| Cc1ccc(-c2cnn(CC3CCCC3)c2)c(-c2ccc(N)c([N+](=O)[O-])c2)n1 | 8.48 | 1.87 |  |
| Cc1ccc(-c2cnn(CC3CCCC3)c2)c(-c2ccc(F)c(F)c2)n1 |  | 2.04 | 51.4 |
| Cc1ccc(-c2cnn(CC3CCCC3)c2)c(-c2ccc3c(c2)C(=O)N(C)C3)n1 |  | 2.12 | 103 |
